According to ChEMBL document CHEMBL2034969, “Bioactive carbazole alkaloids from Clausena wallichii roots” (J Nat Prod, 2012):
Values after ≈ are worked out from the molar mass of the structure shown. Active and inactive are the calls of the source. The rule behind the calls is not given here.

Experiments:
NCI-H187 = assay: Cytotoxicity against human NCI-H187 cells by resazurin reduction assay; format: functional, cell-based
Staphylococcus aureus [1] = assay: Antibacterial activity against methicillin-resistant Staphylococcus aureus SK1 by broth dilution method; format: functional
Staphylococcus aureus [2] = assay: Antibacterial activity against Staphylococcus aureus TISTR 1466 by broth dilution method; format: functional
Summary of the method: (§1)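 MIC found by 2-fold serial dilution in Mueller Hinton broth following CLSI (2002) recommendations. Test substances dissolved in DMSO. Vancomycin and gentamycin run as reference drugs.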

Salmonella typhimurium = assay: Antibacterial activity against Salmonella typhimurium TISTR 292 by broth dilution method; format: functional, Salmonella enterica subsp. enterica serovar Typhimurium; summary of the method: as §1
MCF7 = assay: Cytotoxicity against human MCF7 cells by resazurin reduction assay; format: functional, cell-based
Escherichia coli = assay: Antibacterial activity against Escherichia coli TISTR 780 by broth dilution method; format: functional; summary of the method: as §1
KB = assay: Cytotoxicity against human KB cells by resazurin reduction assay; format: functional, cell-based
[3] = Homo sapiens, NCI-H187, read-out: IC50
[4] = Homo sapiens, MCF7, read-out: IC50
[5] = Homo sapiens, KB, read-out: IC50
[6] = Salmonella enterica subsp. enterica serovar Typhimurium

Compound | IC50 (NCI-H187; [3]) [µM] | MIC (Staphylococcus aureus [1]) | MIC (Staphylococcus aureus [2]) | MIC (Salmonella typhimurium; Salmonella enterica) [µg/mL] | IC50 (MCF7; [4]) [µM] | MIC (Escherichia coli) | IC50 (KB; [5]) [µM] | IC50 (KB; kb) | IC50 (MCF7; mcf7) | IC50 (NCI-H187; nci-h187) | MIC (Salmonella typhimurium; [6])
COc1cc2[nH]c3ccccc3c2cc1O | 27.4 | inactive | inactive | 128 (≈ 600 µM) | 31.4 | 128 µg/mL (≈ 600 µM) | 213 |  |  |  | 
COC(=O)c1ccc2[nH]c3ccccc3c2c1 | 95.8 | inactive | inactive | 128 (≈ 568 µM) | 170 | 128 µg/mL (≈ 568 µM) | 59.7 |  |  |  | 
COc1ccc2c(c1)[nH]c1cc(O)c(C=O)cc12 | 45.9 | 128 µg/mL (≈ 531 µM) | inactive | 128 (≈ 531 µM) | 69.1 | inactive | 181 |  |  |  | 
COc1ccc2c(c1)[nH]c1c(CC=C(C)C)c(O)c(C=O)cc12 | 42.3 | inactive | inactive | 128 (≈ 414 µM) | 53.9 | 128 µg/mL (≈ 414 µM) |  | Not Active |  |  | 
CC(C)=CCc1c(O)c(C=O)cc2c1[nH]c1cc(O)ccc12 [7-HYDROXYHEPTAPHYLLINE] | 19.6 | 4 µg/mL (≈ 13.5 µM) | 8 µg/mL (≈ 27.1 µM) | 64 (≈ 217 µM) |  | 64 µg/mL (≈ 217 µM) | 107 |  | Not Active |  | 
CC1(C)C=Cc2c(ccc3[nH]c4cc(O)c(C=O)cc4c23)O1 [CLAURAILAS D] | 60.8 | 128 µg/mL (≈ 436 µM) | inactive | 128 (≈ 436 µM) | 66.1 | 64 µg/mL (≈ 218 µM) | 293 |  |  |  | 
Cc1cc2c([nH]c3ccc4c(c32)C=CC(C)(C)O4)c(-c2c(O)c(C)cc3c2[nH]c2ccc4c(c23)C=CC(C)(C)O4)c1O [CLAUSENAWALLINE A] |  | 128 µg/mL (≈ 230 µM) | 64 µg/mL (≈ 115 µM) | 128 (≈ 230 µM) |  | inactive |  |  |  |  | 
COc1cc2[nH]c3c(CC=C(C)C)c(O)c(C=O)cc3c2c(-c2cc3c(cc2O)[nH]c2ccccc23)c1O [CLAUSENAWALLINE B] |  | 16 µg/mL (≈ 31.6 µM) | 8 µg/mL (≈ 15.8 µM) | 128 (≈ 253 µM) |  | 128 µg/mL (≈ 253 µM) |  |  |  |  | 
Cc1cc2c([nH]c3ccc4c(c32)C=CC(C)(C)O4)c2c1OC(C)(C)C=C2 [CLAUSENAWALLINE C] |  | inactive | inactive | 128 (≈ 371 µM) |  | 128 µg/mL (≈ 371 µM) |  | Not Active | Not Active | Not Active | 
COc1ccc2c(c1)[nH]c1cc(OC)c(O)cc12 [CLAUSENAWALLINE D] |  | inactive | inactive | 128 (≈ 526 µM) |  | 128 µg/mL (≈ 526 µM) |  |  |  |  | 
COc1cc2[nH]c3ccc(O)c(-c4c(O)c(C)cc5c4[nH]c4ccc6c(c45)C=CC(C)(C)O6)c3c2cc1C [CLAUSENAWALLINE E] |  | 8 µg/mL (≈ 15.9 µM) | 8 µg/mL (≈ 15.9 µM) | 128 (≈ 254 µM) |  | 128 µg/mL (≈ 254 µM) |  |  |  |  | 
COC(=O)c1cc2c([nH]c3ccccc32)c(O)c1-c1c(O)c(C=O)cc2c1[nH]c1cc(OC)ccc12 [CLAUSENAWALLINE F] | 4.5 | 64 µg/mL (≈ 133 µM) | 64 µg/mL (≈ 133 µM) |  | 62.3 | 128 µg/mL (≈ 266 µM) | 10.2 |  |  |  | inactive
COC(=O)c1ccc2[nH]c3cc(OC)ccc3c2c1 [CLAUSINE C] |  | inactive | inactive | 128 (≈ 501 µM) |  | inactive |  | Not Active | Not Active | Not Active | 
COC(=O)c1cc2c(cc1OC)[nH]c1ccccc12 [CLAUSINE L] |  | inactive | inactive | 128 (≈ 501 µM) |  | 128 µg/mL (≈ 501 µM) |  | Not Active | Not Active | Not Active | 
COC(=O)c1cc2c(cc1OC)[nH]c1cc(OC)ccc12 [CLAUSZOLINE C] |  | inactive | inactive | 128 (≈ 449 µM) |  | 128 µg/mL (≈ 449 µM) |  | Not Active | Not Active | Not Active | 
COc1ccc2c(c1)[nH]c1ccc(C=O)cc12 [CLAUSZOLINE K] |  | 128 µg/mL (≈ 568 µM) | inactive |  |  | 128 µg/mL (≈ 568 µM) |  | Not Active | Not Active | Not Active | inactive
COc1cccc2c1C(=O)c1c(O)c3c(c(O)c1C2=O)C[C@@](O)(C(=O)CO)C[C@@H]3O[C@H]1C[C@H](N)[C@H](O)[C@H](C)O1 [DOXORUBICIN] | 0.1 |  |  |  | 16.8 |  | 1.7 |  |  |  | 
Cc1c2ccncc2c(C)c2c1[nH]c1ccccc12 [ELLIPTECINE] | 3.1 |  |  |  |  |  | 5.2 |  |  |  | 
COc1cc2[nH]c3ccccc3c2cc1C=O [GLYCOSININE] | 18.2 | 128 µg/mL (≈ 568 µM) | inactive | 128 (≈ 568 µM) | 111 | inactive | 103 |  |  |  | 
Cc1cc2c([nH]c3ccccc32)c2c1OC(C)(C)C=C2 [GRINIMIBINE] | 58.9 | inactive | inactive |  | 28.8 | 128 µg/mL (≈ 486 µM) | 263 |  |  |  | inactive
CC(C)=CCc1c(O)c(C=O)cc2c1[nH]c1ccccc12 [HEPTAPHYLLINE] | 20.2 | inactive | inactive | 128 (≈ 458 µM) | 171 | 128 µg/mL (≈ 458 µM) | 94.2 |  |  |  | 
COc1ccc2c(c1)[nH]c1cc(OC)c(C=O)cc12 [LANSINE] |  | inactive | inactive |  |  | 128 µg/mL (≈ 501 µM) |  | Not Active | Not Active | Not Active | inactive
O=Cc1cc2c(cc1O)[nH]c1ccccc12 [MUKONAL] |  | 64 µg/mL (≈ 303 µM) | inactive | 128 (≈ 606 µM) |  | 128 µg/mL (≈ 606 µM) |  | Not Active | Not Active | Not Active | 
COC(=O)c1cc2c(cc1O)[nH]c1ccccc12 [MUKONIDINE] | 134 | 64 µg/mL (≈ 265 µM) | 64 µg/mL (≈ 265 µM) | 32 (≈ 133 µM) | 205 | 128 µg/mL (≈ 531 µM) |  | Not Active |  |  | 
CN[C@H](CC(C)C)C(=O)N[C@H]1C(=O)N[C@@H](CC(N)=O)C(=O)N[C@H]2C(=O)N[C@H]3C(=O)N[C@H](C(=O)N[C@H](C(=O)O)c4cc(O)cc(O)c4-c4cc3ccc4O)[C@H](O)c3ccc(c(Cl)c3)Oc3cc2cc(c3O[C@@H]2O[C@H](CO)[C@@H](O)[C@H](O)[C@H]2O[C@H]2C[C@](C)(N)[C@H](O)[C@H](C)O2)Oc2ccc(cc2Cl)[C@H]1O [VANCOMYCIN] |  |  | 0.25 µg/mL (≈ 0.173 µM) |  |  |  |  |  |  |  | 
GENTAMICIN |  |  |  |  |  | 0.25 µg/mL |  |  |  |  | 0.125 µg/mL
